Screening data: PubChem, several laboratories
Only some compounds are listed: those with a hit (about 2.2% of all), similar ones and a draw of the others.
PglD DTNB: inhibitors of Campylobacter jejuni PglD acetyltransferase. purified PglD enzyme, DTNB colorimetric CoA detection. inhibition, % at 12.5 µM. 0.098% of 360,000 active; in the data active = inhibition above about 16%, passing the limit was not always enough
CR mimetic SO: yeast age-related superoxide inhibition as caloric restriction mimetic. 0.18% of 330,000 active. AID 2690. S. cerevisiae aged cells, superoxide DHE fluorescence; active compounds read low. superoxide response (% of plate mean), % at 10 µM;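 active = superoxide response under a set limit, about three screen SD below normal, cut at about 65% in these data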;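 also: yeast aged for seven days with compound at 30 °C before DHE staining; 100% = average MFI of all compound-treated wells on the plate with controls excluded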
Mot1-301 SUMO: SUMOylation pathway inhibition by Mot1-301 growth rescue. S. cerevisiae Mot1-301 growth rescue, ATP luminescence, 38.5C; percent above DMSO median, 100 means doubled. growth rescue, % at 18.8 µM. 1% of 320,000 active. AID 2716;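 active = every valid replicate shows activation above 250% relative to neutral control wells; inactive = the rest, any valid replicate at or below 250%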;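 also: OY570 slx delta 5 strain wells were the positive control but not used for scaling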
Cneo AK release: causes C. neoformans cell lysis. adenylate kinase release luminescence, 4 h; normalised: neutral wells 0, clomiphene wells 100. lysis activity, % at 15 µM. 0.2% of 360,000 active. AID 651654;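 active = mean lysis activity across replicates of at least 80%, whatever share of replicates individually reach that level; inactive = mean lysis activity below 80%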
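Test system: log-phase Cryptococcus neoformans yeast cells; Quantity: yeast cell density of 5 × 10^6 cells/mL; Buffer or medium: YPD; Doses: single compound concentration per well; Timing: 4 h at 37 °C static, read 1 h later; Measured by: AK luminescence; Read-out basis: lysis from increased AK signal; Control set: Clomiphene as positive control.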
rRNA inh HTS: inhibitors of bacterial rRNA selective over humanized ribosomes. E. coli WT GFP vs humanized-ribosome RFP mutants, fluorescence, 24 h; active compounds read low; DMSO median 0, no signal -100. GFP signal change (wild-type ribosome), % (no concentration beside the values). 1.6% of 350,000 active;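 active = significant combined selectivity score with lowered wild-type GFP, culture density cut under 30%, mutant RFP and density less affected; inactive = any of these conditions unmet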
Yeast Mot1 SUMO: SUMO pathway inhibitors in yeast Mot1-301 growth; shares compounds with Mot1-301 SUMO; S. cerevisiae Mot1-301 galactose growth, ATP luminescence, 24 h; -100 = growth of slx-deleted rescue strain; growth activity, percent, % at 42 µM; 2,300 tested, under 10 active; AID 493004;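 active = Signal drops as the depositor expects, and the fitted half-maximal dose is no more than ten times the top valid tested dose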;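 also: more negative values mean stronger growth rescue toward the control strain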
* marks the source's active call; other numbers are inactive results; nt = no result shown; + = active, no number.

SMILES	PglD DTNB	CR mimetic SO	Mot1-301 SUMO	Cneo AK release	rRNA inh HTS	Yeast Mot1 SUMO
O=[N+]([O-])c1ccc(N2CCN(c3ccc([N+](=O)[O-])cc3CO)CC2)c(CO)c1	3	97	7	0	-7	nt
C=C(C)Cn1c(N)cc(=O)nc1SCC(=O)Nc1cccc(C(F)(F)F)c1	-3	101	413*	1	6	0
Cn1c(SCC(=O)Nc2ccc(N3CCOCC3)c(Cl)c2)nnc1-c1ccccc1	nt	109	692*	nt	nt	0
COc1ccccc1C1NC(=O)CS1 (stereo not given)	-3	101	360*	1	nt	0
Cc1ccc(C(=O)NCC#N)cc1	nt	83	-13	nt	2	nt
COc1cc2c(cc1OC)CN(C(=O)Cc1c(F)cccc1Cl)CC2	-4	98	475*	-1	-4	1
CC(=O)C(C(c1ccccc1)c1c[nH]c2ccccc12)[N+](=O)[O-] (stereo not given)	7	91	402*	-2	-18	-1
CC(=O)Nc1ccc(C(=O)NCCCOC(C)C)cc1	-3	104	798*	3	19	0
COc1cc2c(cc1NC(=O)c1cccnc1)oc1ccccc12	1	89	555*	1	nt	-1
CC(C)(C)c1cc(NCCCn2ccnc2)n2ncc(-c3ccc(Cl)cc3)c2n1	nt	114	622*	nt	nt	-1
O=C(Nc1ccccc1F)C1CCN(C(=O)Cc2ccccc2)CC1	3	86	684*	-1	nt	0
CCOc1ccc(/C=N/NS(=O)(=O)c2ccc(C)cc2)cc1OC	5	103	+	-2	4	2
CC1CC(C)(C)N(C(=O)CN2C(=O)CCC2=O)c2ccccc21 (stereo not given)	1	98	371*	0	3	0
O=C(C[C@@H]1CC[C@H](NS(=O)(=O)c2ccc(F)cc2)[C@@H](CO)O1)N1CCc2ccccc2C1	-2	nt	nt	3	-1	nt
CCC(C)(C)n1nnnc1C(c1ccc(OC)c(OC)c1)N1CCN(c2cccc(OC)c2)CC1 (stereo not given)	8	94	+	-3	nt	0
COc1cc2nc(CSc3ncn[nH]3)[nH]c(=O)c2cc1OC	nt	102	556*	nt	9	0
N#CC(C#N)=C1C=CC=CN1/C(=C\c1ccccc1Cl)C(=O)c1ccccc1	nt	93	600*	nt	nt	-2
CO[C@@H]1CN(C)C(=O)c2cc(NC(=O)C3CCC3)ccc2OC[C@@H](C)NC[C@H]1C	-3	nt	nt	1	1	nt
O=C(N/N=C/C=C/c1cccc([N+](=O)[O-])c1)C(O)c1ccccc1 (stereo not given)	nt	87	13	nt	-2	nt
Cc1ccc(N/C=C(\C#N)c2ccc(OCCCF)cc2)cc1	5	105	724*	11	nt	0
O=c1[nH]cnc2sc3c(c12)CCC3	nt	89	626*	nt	-8	0
O=C(CCN1CCCCC1)NCC[C@H]1CC[C@H](NS(=O)(=O)c2cccc(F)c2)[C@H](CO)O1	-1	nt	nt	-1	2	nt
O=c1c2ccccc2c2ccccc2c(=O)n1-c1ccccc1	nt	111	413*	nt	5	0
C[C@@H]1CN([C@H](C)CO)C(=O)Cc2cc(NC(=O)Nc3ccc4c(c3)OCO4)ccc2O[C@@H]1CN(C)Cc1ccc(C(F)(F)F)cc1	1	nt	nt	-1	1	nt
CSc1ncccc1C(=O)NC1CCCc2c1cnn2-c1ccc(C)c(C)c1 (stereo not given)	-1	99	458*	2	6	1
Cc1ccc(NCc2nnc(SCC(N)=O)o2)c(C)c1	nt	94	32	nt	14	nt
O=C(NCc1ccco1)C1CC(=O)N(c2ccc(Cl)cc2)C1 (stereo not given)	nt	94	648*	nt	20	-1
CN1c2ccc(-c3ccccc3F)cc2[C@H]2[C@H](CCN2S(=O)(=O)c2ccccc2)[C@@H]1CO	-3	nt	nt	6	2	nt
